The target of assay [1] is Glucoamylase (Aspergillus niger) (UniProt P69328). The assay can be described thus: Inhibition of amyloglucosidase from Aspergillus niger at 1 mM at pH 5. The essentials: (§1)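 Glycosidase panel of commercial enzymes assayed at each enzyme's optimal pH with compound at 1 mM; percentage inhibition of enzyme activity calculated.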
A further assay relates to Canavalia ensiformis. Description: Inhibition of alpha-mannosidase from jack bean at 1 mM at pH 5. In outline: as §1
The next assay concerns Helix pomatia. The assay can be described thus: Inhibition of beta-mannosidase from snail at pH 4. Set-up: concentration or dose not given beside the values. As to conditions: concentration not given here.
A further assay deals with Jurkat. The assay can be described thus: Cytotoxicity against human Jurkat cells after 72 hrs by colorimetric assay. The note with it: Homo sapiens, Jurkat, 72 h; read-out: IC50. The class given is functional, cell-based.
For another assay, the system named is MDA-MB-231. Description: Cytotoxicity against human MDA-MB-231 cells after 72 hrs by colorimetric assay. In kind it is functional, cell-based. As to conditions: Homo sapiens, MDA-MB-231, 72 h; read-out: IC50. In outline: (§2)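 Cells grown in McCoy's medium (adherent lines) or RPMI-1640 (U266), each with 10% FBS, L-glutamine and antibiotics, at 37 °C in 5% CO₂. Compound dissolved as a 100 mM DMSO stock, final DMSO ≤0.4%. Cells were exposed for 72 h across a 10^-2 to 400 µM range. Viability was read by CellTiter 96 Aqueous (2–4 h incubation, absorbance 490 nm). Triplicate wells; IC50 from curve fitting.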

A further assay deals with BT-474. The assay can be described thus: Cytotoxicity against human BT474 cells after 72 hrs by colorimetric assay. In kind it is functional, cell-based. As to conditions: Homo sapiens, BT-474, 72 h; read-out: IC50. In outline:
as §2

In the next assay the test system is A549. The assay can be described thus: Cytotoxicity against human A549 cells after 72 hrs by colorimetric assay in presence of pan-caspase inhibitor zVAD-fmk. In kind it is functional, cell-based.
For assay [2], the system named is SK-BR-3. Description: Cell cycle arrest in human SKBR3 cells by accumulation of cells at S phase at 100 uM after 48 hrs by propidium iodide-staining based flow cytometry (reference value: 30%). The class given is functional.
For assay [3], the system named is SK-BR-3. Description: Cell cycle arrest in human SKBR3 cells by accumulation of cells at G2/M phase at 200 uM after 48 hrs by propidium iodide-staining based flow cytometry (reference value: 16%). The class given is functional. On the technique in general: In flow cytometry, cells or beads pass a laser one at a time.
Assay [4] has as its system SK-BR-3. The assay can be described thus: Decrease in cyclinE1 mRNA level in human SKBR3 cells at 50 uM after 12 hrs by TLDA. In kind it is functional, cell-based. The essentials:
(§3)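 SKBR3 and MCF7 cells seeded at 2 × 10⁵ per well, treated 12 h with 50 µM compound (DMSO stock); total RNA extracted, cDNA made with random hexamers, gene expression profiled by TaqMan low-density arrays (qPCR, duplicate per gene). Normalised to RPLP0; fold change versus DMSO vehicle-treated cells, calculated as 2^-ΔΔCT.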

Assay [5] concerns MCF7. Description: Decrease in ID1 mRNA level in human MCF7 cells at 50 uM after 12 hrs by TLDA. In kind it is functional, cell-based. The essentials: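 SKBR3 or MCF7 cells, 2×10⁵/well, treated with 50 µM for 12 h. Total RNA was column-purified and reverse-transcribed with random hexamers, then assayed on TaqMan low-density arrays. Expression was normalised to RPLP0, with fold change versus DMSO-vehicle cells calculated as 2^-ΔΔCT. Q-PCR run in duplicate per gene.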

Assay [6] has as its system MCF7. Description: Increase in CDKN1C mRNA level in human MCF7 cells at 50 uM after 12 hrs by TLDA. The class given is functional, cell-based. In outline: as §3
Assay [7] can be described thus: Cytotoxicity in human multiple myeloma cells assessed as pre-necrotic cells at 50 uM after 24 hrs by annexin V/propidium iodide staining based flow cytometry (reference value: 42.1%). The class given is functional, Multiple myeloma cell.
Assay [8] in a line: Cytotoxicity in human multiple myeloma cells assessed as pre-necrotic cells at 100 uM after 24 hrs by annexin V/propidium iodide staining based flow cytometry (reference value: 42.1%). The class given is functional, Multiple myeloma cell.
The nature of assay [9]: Cytotoxicity in human B-CLL assessed as viable cells at 200 uM after 24 hrs by annexin V/propidium iodide staining based flow cytometry (reference value: 65.8 to 78%). In kind it is functional. The note with it: read-out: Activity.
The target of assay [10] is T1, Tissue alpha-L-fucosidase (Bos taurus) (UniProt Q2KIM0).
T1 sequence (whole entry): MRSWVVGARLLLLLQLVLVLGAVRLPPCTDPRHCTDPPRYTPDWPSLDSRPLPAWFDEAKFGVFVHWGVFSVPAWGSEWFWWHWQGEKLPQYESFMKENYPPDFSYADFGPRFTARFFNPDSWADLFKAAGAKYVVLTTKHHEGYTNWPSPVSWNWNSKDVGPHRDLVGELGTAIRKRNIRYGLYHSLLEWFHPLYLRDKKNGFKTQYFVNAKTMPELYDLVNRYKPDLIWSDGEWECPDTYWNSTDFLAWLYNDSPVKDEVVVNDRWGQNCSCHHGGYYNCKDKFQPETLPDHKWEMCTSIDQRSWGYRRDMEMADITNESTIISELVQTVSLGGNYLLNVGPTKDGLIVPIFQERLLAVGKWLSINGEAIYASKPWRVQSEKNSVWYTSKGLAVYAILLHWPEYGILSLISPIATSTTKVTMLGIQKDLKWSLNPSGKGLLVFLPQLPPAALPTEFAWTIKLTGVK
The assay can be described thus: Inhibition of alpha-L-fucosidase from bovine kidney at 1 mM at pH 6. In outline:
as §1

The record followed here is ChEMBL document CHEMBL1157882, “Novel 2-[(benzylamino)methyl]pyrrolidine-3,4-diol derivatives as alpha-mannosidase inhibitors and with antitumor activities against hematological and solid malignancies” (Bioorg Med Chem, 2010).

Calls of active or inactive are those of the source. No cut-off for these calls is given here.

Usually inhibition stands for the percentage by which the read-out fell short of the control. As usually defined, the IC50 is the point on the concentration scale where inhibition reaches its midpoint.

Glucoamylase (Aspergillus niger), sequence (P69328 whole entry): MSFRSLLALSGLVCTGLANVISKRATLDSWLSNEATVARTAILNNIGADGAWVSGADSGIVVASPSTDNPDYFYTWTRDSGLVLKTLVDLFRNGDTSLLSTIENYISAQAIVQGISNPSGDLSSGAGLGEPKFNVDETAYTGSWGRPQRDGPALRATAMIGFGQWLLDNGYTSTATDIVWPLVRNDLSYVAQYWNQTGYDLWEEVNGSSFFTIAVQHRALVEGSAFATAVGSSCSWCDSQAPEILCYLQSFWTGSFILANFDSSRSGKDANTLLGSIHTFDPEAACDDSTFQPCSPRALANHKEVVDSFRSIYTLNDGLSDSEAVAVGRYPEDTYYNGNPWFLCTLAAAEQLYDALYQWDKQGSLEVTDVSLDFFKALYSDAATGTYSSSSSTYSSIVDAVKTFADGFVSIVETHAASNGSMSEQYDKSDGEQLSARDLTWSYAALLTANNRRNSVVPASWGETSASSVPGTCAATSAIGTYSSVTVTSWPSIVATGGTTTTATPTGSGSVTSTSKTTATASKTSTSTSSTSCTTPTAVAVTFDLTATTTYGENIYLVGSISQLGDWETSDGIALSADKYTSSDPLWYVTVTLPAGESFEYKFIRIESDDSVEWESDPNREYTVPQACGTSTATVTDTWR

Turning to `OC[C@H](NC[C@H]1NC[C@H](O)[C@@H]1O)c1ccc(-c2ccc(C(F)(F)F)cc2)cc1`, the inhibition was less than 10% in [1], 98% in the assay on Canavalia ensiformis, less than 10% with Helix pomatia and less than 10% in assay [10]. Moreover, the IC50 in the assay with Jurkat was determined as 75 µM; with MDA-MB-231 it was 66 µM; with BT-474, 93 µM. Also, the result in the assay with A549, with SK-BR-3 [4], in the assay on MCF7 [5] and with MCF7 [6] was Active. For the same molecule, the Activity in the assay on SK-BR-3 [2] was determined as 9%; with SK-BR-3 [3], 42%; in assay [7], 17%; in assay [8], 17%. Moreover, the viability at 200 µM in [9] came out at 1.6%.
